The source made the active and inactive calls.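 How the source made its calls, unless noted: active means GFP response above 150% of the DMSO level; inconclusive means fewer than 70 events counted for a yeast strain; inactive means the rest.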

Experiment [1] is described as follows: hit retest on RPL19A-GFP reporter strain – cell-based, S. cerevisiae, flow cytometry, cherry picks, mother/daughter gates, confirmation (AID 2270;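 active means GFP response below 50% of the DMSO control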). To be noted: 3 h, at 10 µM, stronger effect = lower value, 100 = same GFP as DMSO wells.
The nature of experiment [2]: yeast TOR pathway reporter LAP4-GFP change – cell-based, cherry picks, flow cytometry, mother/daughter gates, confirmation (AID 2271;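 active means GFP response above 150% of the DMSO control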;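 further: ratio of sample to DMSO plate mean so 100% equals DMSO level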). The note with it: S. cerevisiae LAP4-GFP strain, 3 h, at 10 µM, stronger effect = higher value, 100 means same as DMSO control. In a few lines:
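Material: Alexa 633-stained baker's yeast GFP-fusion strain; Compound dosing: single test-compound dose, 10 µM final; Incubation: 30 °C, 3 h compound incubation, rotating; Detection: HT flow cytometry, GFP fluorescence channel; Control set: positive rapamycin (400 ng/mL), negative DMSO.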

Experiment [3] in a line: TOR pathway reporter MEP2-GFP, retest of hits – S. cerevisiae, flow cytometry GFP, cherry picks, confirmation (AID 2272;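 active means GFP response above 150% of the DMSO control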;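 further: ratio of well signal to plate DMSO mean so 100% equals DMSO level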). To be noted: S. cerevisiae MEP2-GFP strain, 3 h, at 10 µM, stronger effect = higher value.
Experiment [4] in a line: yeast AGP1-GFP fluorescence change, single-dose – cell-based, flow cytometry, S. cerevisiae, cherry picks, confirmation (AID 2273).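 Further: median GFP channel fluorescence over the whole cell population gate.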 The note with it: S. cerevisiae AGP1-GFP strain, 3 h, at 10 µM.
Experiment [5] in a line: TOR pathway CIT2 reporter hit retest – S. cerevisiae, GFP fusion, cherry picks, mother/daughter gates, confirmation (AID 2274). To be noted: S. cerevisiae CIT2-GFP strain, flow cytometry, 3 h, at 10 µM, stronger effect = higher value.
The mark [6] stands for this setting: measured here: daughter cell gate.
[7] abbreviates: measured here: mother cell gate.
The mark [8] stands for this setting: measured here: daughter cell gate response.
Setting [9] is: measured here: mother cell gate response.

In the case of `CN1CCc2c(sc3c2C(=O)NC(c2ccc4c(c2)OCO4)N3)C1` (stereo not drawn), the GFP response vs DMSO is 98.4% (inactive) in experiment [1], 99.8% in experiment [1] (setting [6]), 98.5% in experiment [1] (setting [7]) and 106% (inactive) in experiment [3]. Moreover, the results for the GFP response relative to DMSO in experiment [2], in experiment [2] (setting [8]) and in experiment [2] (setting [9]) were 96.5% (inactive), 95% and 98.5%, respectively. Moreover, the GFP response, % of DMSO in experiment [4] is 102% (inactive); in experiment [5], 102% (inactive); in experiment [5] (setting [6]) it was 102%; in experiment [5] (setting [7]), 99.1%.
With `O=C(O)CCC(=O)Nc1ccc(S(=O)(=O)c2ccc(NC(=O)CCC(=O)O)cc2)cc1`, the GFP response vs DMSO is 98.5% (inactive) in experiment [1], 100% in experiment [1] (setting [6]), 97.7% in experiment [1] (setting [7]) and 106% (inactive) in experiment [3]. Also, the GFP response relative to DMSO in experiment [2] is 102% (inactive); in experiment [2] (setting [8]), 97.5%; in experiment [2] (setting [9]), 102%. Also, the GFP response, % of DMSO in experiment [4] was 100% (inactive); in experiment [5], 98.6% (inactive); in experiment [5] (setting [6]) it was 99.3%; in experiment [5] (setting [7]), 99.3%.
On to `COc1ccc(Br)cc1/C=N/NC(=O)Cn1nnnc1N`, for which the GFP response vs DMSO in experiment [1] was 99.2% (inactive); in experiment [1] (setting [6]), 97.6%; in experiment [1] (setting [7]) it was 103%; in experiment [3] it was 109% (inactive). The GFP response relative to DMSO in experiment [2] was 99.2% (inactive); in experiment [2] (setting [8]), 97.6%; in experiment [2] (setting [9]), 100%. For the same compound, the GFP response, % of DMSO in experiment [4] was 95.8% (inactive); in experiment [5], 104% (inactive); in experiment [5] (setting [6]), 103%; in experiment [5] (setting [7]), 106%.
For the compound `Cc1cc(NCCN2CCOCC2)n2nc(C)c(-c3ccccc3)c2n1`, the GFP response vs DMSO in experiment [1] was 98.8% (inactive); in experiment [1] (setting [6]), 99.1%; in experiment [1] (setting [7]), 97.4%; in experiment [3] it was 102% (inactive). The GFP response relative to DMSO in experiment [2] was 100% (inactive); in experiment [2] (setting [8]), 95%; in experiment [2] (setting [9]) it was 99.5%. In addition, the GFP response, % of DMSO is 95.2% (inactive) in experiment [4], 92.1% (inactive) in experiment [5], 94.6% in experiment [5] (setting [6]) and 91% in experiment [5] (setting [7]).
On to `CCC(=O)Nc1ccc(NC(=O)c2oc3ccccc3c2C)cc1`, for which the GFP response vs DMSO in experiment [1] was 101% (inactive); in experiment [1] (setting [6]), 95%; in experiment [1] (setting [7]), 96.3%; in experiment [3] it was 102% (inactive). The GFP response relative to DMSO in experiment [2] was 99.8% (inactive); in experiment [2] (setting [8]), 100%; in experiment [2] (setting [9]), 101%. Besides, the GFP response, % of DMSO in experiment [4] is 93.9% (inactive); in experiment [5], 103% (inactive); in experiment [5] (setting [6]) it was 99.7%; in experiment [5] (setting [7]), 102%.
Turning to `Cc1cc(N2CCC(C)CC2)n2nc(C)c(-c3ccccc3)c2n1`, the GFP response vs DMSO in experiment [1] was 101% (inactive); in experiment [1] (setting [6]), 101%; in experiment [1] (setting [7]), 101%; in experiment [3], 104% (inactive). Moreover, the GFP response relative to DMSO in experiment [2] is 97.7% (inactive); in experiment [2] (setting [8]) it was 93.6%; in experiment [2] (setting [9]) it was 97.5%. For the same compound, the GFP response, % of DMSO in experiment [4] was 98.4% (inactive); in experiment [5], 101% (inactive); in experiment [5] (setting [6]) it was 102%; in experiment [5] (setting [7]), 99.1%.
For the compound `CCOC(=O)C(=CNNc1cccc(Cl)c1)C(=O)OCC`, the GFP response vs DMSO was 103% (inactive) in experiment [1], 102% in experiment [1] (setting [6]), 102% in experiment [1] (setting [7]) and 111% (inactive) in experiment [3]. The GFP response relative to DMSO in experiment [2] was 131% (inactive); in experiment [2] (setting [8]) it was 125%; in experiment [2] (setting [9]) it was 137%. In addition, the GFP response, % of DMSO in experiment [4] was 103% (inactive); in experiment [5], 103% (inactive); in experiment [5] (setting [6]) it was 101%; in experiment [5] (setting [7]), 104%.
For `OC1(c2ccc(F)cc2)CSC(=Nc2cccnc2)N1Cc1ccco1` (stereo not drawn), the GFP response vs DMSO in experiment [1] is 98% (inactive); in experiment [1] (setting [6]) it was 99.6%; in experiment [1] (setting [7]) it was 98.7%; in experiment [3], 110% (inactive). The GFP response relative to DMSO in experiment [2] is 102% (inactive); in experiment [2] (setting [8]) it was 99.7%; in experiment [2] (setting [9]), 104%. Moreover, the GFP response, % of DMSO in experiment [4] is 104% (inactive); in experiment [5], 108% (inactive); in experiment [5] (setting [6]), 106%; in experiment [5] (setting [7]) it was 108%.
In the case of `COc1ccc(/C=C/C(=O)c2c(O)cc(C)oc2=O)c(OC)c1`, the GFP response vs DMSO in experiment [1] is 104% (inactive); in experiment [1] (setting [6]), 101%; in experiment [1] (setting [7]), 103%; in experiment [3] it was 103% (inactive). The GFP response relative to DMSO is 102% (inactive) in experiment [2], 101% in experiment [2] (setting [8]) and 103% in experiment [2] (setting [9]). The GFP response, % of DMSO in experiment [4] was 100% (inactive); in experiment [5], 95.9% (inactive); in experiment [5] (setting [6]) it was 95.6%; in experiment [5] (setting [7]) it was 90.7%.
Consider `Cc1[nH]n(-c2ccccc2)c(=O)c1C(c1ccccc1[N+](=O)[O-])C(C#N)C#N` (stereo not drawn), for which the GFP response vs DMSO was 106% (inactive) in experiment [1], 84.6% in experiment [1] (setting [6]), 98.8% in experiment [1] (setting [7]) and 112% (inactive) in experiment [3]. The GFP response relative to DMSO in experiment [2] is 192% (active); in experiment [2] (setting [8]) it was 168%; in experiment [2] (setting [9]), 195%. The GFP response, % of DMSO was 98.9% (inactive) in experiment [4], 98.4% (inactive) in experiment [5], 113% in experiment [5] (setting [6]) and 81.8% in experiment [5] (setting [7]).
As for `C/C(=N\NC(=O)c1nonc1N)c1cccs1`, the GFP response vs DMSO in experiment [1] was 98.2% (inactive); in experiment [1] (setting [6]), 98.8%; in experiment [1] (setting [7]), 98.1%; in experiment [3] it was 99.5% (inactive). The GFP response relative to DMSO was 102% (inactive) in experiment [2], 99.3% in experiment [2] (setting [8]) and 100% in experiment [2] (setting [9]). Moreover, the GFP response, % of DMSO in experiment [4] was 94.5% (inactive); in experiment [5] it was 99.3% (inactive); in experiment [5] (setting [6]), 98.3%; in experiment [5] (setting [7]), 98%.
Consider `Cc1ccc(SC(=O)c2c(C)noc2-c2cc(C)on2)cc1`, for which the GFP response vs DMSO in experiment [1] was 103% (inactive); in experiment [1] (setting [6]), 102%; in experiment [1] (setting [7]), 104%; in experiment [3], 126% (inactive). Further, the figures for the GFP response relative to DMSO in experiment [2], in experiment [2] (setting [8]) and in experiment [2] (setting [9]) were 120% (inactive), 120% and 121%, respectively. Also, the GFP response, % of DMSO in experiment [4] is 107% (inactive); in experiment [5] it was 124% (inactive); in experiment [5] (setting [6]), 124%; in experiment [5] (setting [7]) it was 121%.
Turning to `COc1cc(C)c(C)cc1S(=O)(=O)N1CCCCC1c1cccnc1` (stereo not drawn), the GFP response vs DMSO in experiment [1] was 98.4% (inactive); in experiment [1] (setting [6]), 98.8%; in experiment [1] (setting [7]), 99.2%; in experiment [3], 99.5% (inactive). In addition, the GFP response relative to DMSO in experiment [2] is 102% (inactive); in experiment [2] (setting [8]), 105%; in experiment [2] (setting [9]), 99.5%. Moreover, the GFP response, % of DMSO was 100% (inactive) in experiment [4], 96.4% (inactive) in experiment [5], 100% in experiment [5] (setting [6]) and 95.6% in experiment [5] (setting [7]).

The values are drawn from PubChem BioAssay.
